Assay results taken from ChEMBL document CHEMBL1153602, “Photochemical electrocyclisation of 3-vinylindoles to pyrido[2,3-a]-, pyrido[4,3-a]- and thieno[2,3-a]-carbazoles: design, synthesis, DNA binding and antitumor cell cytotoxicity” (2009).
Calls of active or inactive are those of the source. The rule behind the calls is not given here.

Assays:
HT-29 [1] = assay: Cell cycle arrest in human HT-29 cells assessed as accumulation at G2/M phase after 24 hrs using PI staining by flow cytometry; type: functional, cell-based
In short: (§1)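 HT-29 cells, 3×10^5 per sample in exponential growth, were exposed to graded drug concentrations for 24 h. Cells were then trypsinised, fixed in 70% ethanol and stained 30 min in the dark with propidium iodide (50 µg/ml) plus RNase (100 µg/ml). DNA content was measured by flow cytometry, quantifying cell-cycle phases and the sub-G1 fraction.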

HT-29 [2] = assay: Cell cycle arrest in human HT-29 cells assessed as reduction of cells in G1 phase after 24 hrs using PI staining by flow cytometry; type: functional, cell-based; in short: as §1
HT-29 [3] = assay: Cell cycle arrest in human HT-29 cells assessed as accumulation at S phase at 25 uM after 24 hrs using PI staining by flow cytometry; type: functional; in short: as §1
OVCAR-3 = assay: Growth inhibition of human OVCAR-3 cells after 48 hrs by sulforhodamine B protein assay; type: functional; conditions: OVCAR-3, 48 h
In short: (§2)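 NCI 60-cell-line screen. Dose–response used at least five concentrations in 10-fold dilutions with 48 h continuous drug exposure. Growth was estimated by sulforhodamine B protein staining. GI50 is the molar concentration giving 50% growth inhibition versus control.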

CAKI-1 = assay: Growth inhibition of human Caki1 cells after 48 hrs by sulforhodamine B protein assay; type: functional; conditions: CAKI-1, 48 h; in short: as §2
IGROV-1 = assay: Growth inhibition of human IGROV1 cells after 48 hrs by sulforhodamine B protein assay; type: functional; conditions: IGROV-1, 48 h; in short: as §2
UO-31 = assay: Growth inhibition of human UO31 cells after 48 hrs by sulforhodamine B protein assay; type: functional; conditions: UO-31, 48 h; in short: as §2
HT-29 [4] = assay: Growth inhibition of human HT-29 cells after 48 hrs by sulforhodamine B protein assay; type: functional; conditions: HT-29, 48 h; in short: as §2
HT-29 [5] = assay: Growth inhibition of human HT-29 cells by MTS assay; type: functional
In short: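 HT-29 cells, 3×10^3 per well, were seeded 24 h before treatment with compound at 1 nM–100 µM, run as 3 series of duplicate or triplicate points. After 72 h at 37 °C, MTS tetrazolium was added for 2 h and absorbance read at 492 nm. GC50 is the concentration halving cell number versus untreated control wells.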

Calf thymus DNA [6] = assay: Binding affinity to calf thymus DNA assessed as change in melting temperature at a compound to DNA molar ratio of 0.1 by UV-vis spectroscopy; type: nucleic-acid assay; conditions: Bos taurus
In short: (§3)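 UV absorbance of DNA at 260 nm recorded every minute from 20 to 100 °C, ramping 1 °C/min in a thermostated quartz cell. Tm is taken as the midpoint of the hyperchromic transition. ΔTm = Tm(DNA+drug) − Tm(DNA alone). Calf-thymus DNA or poly(dAdT)2 was used at DNA/drug ratios from 0.1 to 1.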

Calf thymus DNA [7] = assay: Binding affinity to calf thymus DNA assessed as change in melting temperature at a compound to DNA molar ratio of 0.25 by UV-vis spectroscopy; type: nucleic-acid assay; conditions: Bos taurus; in short: as §3
Calf thymus DNA [8] = assay: Binding affinity to calf thymus DNA assessed as change in melting temperature at a compound to DNA molar ratio of 0.5 by UV-vis spectroscopy; type: nucleic-acid assay; conditions: Bos taurus; in short: as §3
Calf thymus DNA [9] = assay: Binding affinity to calf thymus DNA assessed as change in melting temperature at a compound to DNA molar ratio of 1 by UV-vis spectroscopy; type: nucleic-acid assay; conditions: Bos taurus; in short: as §3
Nucleic Acid [10] = assay: Binding affinity to poly(dA).poly(dT) duplex DNA assessed as change in thermal melting temperature at compound to DNA ratio of 0.1 by UV-vis spectroscopy; type: nucleic-acid assay
Nucleic Acid [11] = assay: Binding affinity to poly(dA).poly(dT) duplex DNA assessed as change in thermal melting temperature at compound to DNA ratio of 0.25 by UV-vis spectroscopy; type: nucleic-acid assay
Nucleic Acid [12] = assay: Binding affinity to poly(dA).poly(dT) duplex DNA assessed as change in thermal melting temperature at compound to DNA ratio of 0.5 by UV-vis spectroscopy; type: nucleic-acid assay
Nucleic Acid [13] = assay: Binding affinity to poly(dA).poly(dT) duplex DNA assessed as change in thermal melting temperature at compound to DNA ratio of 1 by UV-vis spectroscopy; type: nucleic-acid assay
Nucleic Acid [14] = assay: Binding affinity to pBS 117bp DNA by DnaseI footprinting assay; type: nucleic-acid assay
In short: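 Ligand and fragment were pre-incubated 15 min at 37 °C, then digested with DNase I at 0.001 unit/ml in 20 mM NaCl, 2 mM MgCl2, 2 mM MnCl2, pH 7.3. Products were resolved on a denaturing 8% polyacrylamide/8 M urea gel, with a G-track marker.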

[15] = biological target: T1, DNA topoisomerase 1 (Homo sapiens) (UniProt P11387); assay: Inhibition of human topoisomerase 1-mediated DNA relaxation assessed as lack of nicking form by agarose gel electrophoresis
T1 sequence (whole entry): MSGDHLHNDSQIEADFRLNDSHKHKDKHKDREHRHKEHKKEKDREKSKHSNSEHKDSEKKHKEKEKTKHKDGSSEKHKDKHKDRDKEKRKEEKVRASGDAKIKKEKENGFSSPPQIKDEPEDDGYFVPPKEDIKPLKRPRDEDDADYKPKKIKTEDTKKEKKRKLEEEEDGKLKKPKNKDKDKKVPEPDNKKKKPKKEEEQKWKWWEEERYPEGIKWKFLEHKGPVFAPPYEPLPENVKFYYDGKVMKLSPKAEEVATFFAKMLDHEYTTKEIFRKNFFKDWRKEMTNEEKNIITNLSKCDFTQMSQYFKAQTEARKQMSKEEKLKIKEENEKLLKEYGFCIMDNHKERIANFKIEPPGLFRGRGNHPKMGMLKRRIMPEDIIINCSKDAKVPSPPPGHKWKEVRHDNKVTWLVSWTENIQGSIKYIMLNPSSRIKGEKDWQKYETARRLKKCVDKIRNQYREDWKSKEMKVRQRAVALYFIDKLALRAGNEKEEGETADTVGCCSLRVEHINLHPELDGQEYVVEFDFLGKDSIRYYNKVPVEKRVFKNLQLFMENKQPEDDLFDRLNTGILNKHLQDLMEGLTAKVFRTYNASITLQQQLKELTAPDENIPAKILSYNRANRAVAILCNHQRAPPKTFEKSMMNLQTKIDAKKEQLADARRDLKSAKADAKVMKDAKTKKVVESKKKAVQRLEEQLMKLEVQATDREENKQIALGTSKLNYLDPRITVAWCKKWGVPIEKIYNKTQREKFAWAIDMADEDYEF
In short: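 Supercoiled pUC19 (130 ng) was pre-incubated with compound at graded concentrations, or 20 or 50 µM in the cleavage assay. Human topoisomerase I (4 units) was then added for 45 min at 37 °C in 50 mM Tris pH 7.8, 50 mM KCl, 10 mM MgCl2, 1 mM DTT, 1 mM EDTA, 1 mM ATP. Camptothecin (20 µM) served as control. Samples ran on 1% agarose for 2 h at 120 V in TBE, with ethidium bromide either post-stained (relaxation) or included in the gel (cleavage).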

[16] = biological target: DNA topoisomerase 2-alpha (Homo sapiens) (UniProt P11388); assay: Inhibition of human topoisomerase 2-mediated DNA relaxation assessed as double stranded break form by agarose gel electrophoresis
Sequence of DNA topoisomerase 2-alpha (Homo sapiens) (P11388 whole entry): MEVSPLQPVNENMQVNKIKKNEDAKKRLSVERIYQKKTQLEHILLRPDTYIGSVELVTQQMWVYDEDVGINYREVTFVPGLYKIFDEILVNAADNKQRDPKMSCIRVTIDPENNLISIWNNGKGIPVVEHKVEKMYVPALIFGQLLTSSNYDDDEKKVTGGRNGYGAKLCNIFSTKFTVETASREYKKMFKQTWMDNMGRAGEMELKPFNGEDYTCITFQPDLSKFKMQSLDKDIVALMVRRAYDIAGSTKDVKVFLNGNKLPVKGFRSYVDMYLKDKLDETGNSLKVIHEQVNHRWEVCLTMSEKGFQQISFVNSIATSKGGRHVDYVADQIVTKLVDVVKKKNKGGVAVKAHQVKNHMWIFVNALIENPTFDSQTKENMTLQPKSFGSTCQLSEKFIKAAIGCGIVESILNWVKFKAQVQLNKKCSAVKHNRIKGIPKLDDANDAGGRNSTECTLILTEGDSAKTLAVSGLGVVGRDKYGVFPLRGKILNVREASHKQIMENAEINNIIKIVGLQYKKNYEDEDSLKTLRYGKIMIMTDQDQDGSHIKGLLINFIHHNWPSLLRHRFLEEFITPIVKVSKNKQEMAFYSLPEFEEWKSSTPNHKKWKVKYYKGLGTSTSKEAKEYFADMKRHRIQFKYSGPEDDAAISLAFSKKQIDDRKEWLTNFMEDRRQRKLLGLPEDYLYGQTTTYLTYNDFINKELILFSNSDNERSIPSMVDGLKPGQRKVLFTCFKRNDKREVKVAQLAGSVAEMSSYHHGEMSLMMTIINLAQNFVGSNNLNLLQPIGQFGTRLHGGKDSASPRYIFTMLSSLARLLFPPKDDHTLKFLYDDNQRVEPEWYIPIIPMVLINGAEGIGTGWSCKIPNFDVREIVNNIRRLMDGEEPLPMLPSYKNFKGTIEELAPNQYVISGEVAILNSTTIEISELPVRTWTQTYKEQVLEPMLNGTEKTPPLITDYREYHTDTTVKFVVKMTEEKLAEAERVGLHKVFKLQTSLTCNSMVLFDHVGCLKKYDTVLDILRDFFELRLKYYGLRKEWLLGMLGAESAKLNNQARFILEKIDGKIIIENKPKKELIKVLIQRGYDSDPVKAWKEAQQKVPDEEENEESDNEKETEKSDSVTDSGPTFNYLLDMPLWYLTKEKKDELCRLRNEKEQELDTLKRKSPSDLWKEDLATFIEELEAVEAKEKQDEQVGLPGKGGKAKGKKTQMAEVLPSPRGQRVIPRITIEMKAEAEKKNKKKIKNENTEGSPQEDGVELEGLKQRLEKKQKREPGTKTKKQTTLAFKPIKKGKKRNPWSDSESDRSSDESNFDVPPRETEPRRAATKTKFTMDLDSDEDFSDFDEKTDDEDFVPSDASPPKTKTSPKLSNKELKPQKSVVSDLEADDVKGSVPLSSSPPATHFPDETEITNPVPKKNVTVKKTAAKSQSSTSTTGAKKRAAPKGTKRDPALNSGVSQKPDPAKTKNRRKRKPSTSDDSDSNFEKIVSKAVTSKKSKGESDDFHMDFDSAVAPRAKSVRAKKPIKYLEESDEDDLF
In short: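 Supercoiled pUC19 (130 ng) with compound at 20 or 50 µM, or etoposide as control, was incubated with human topoisomerase II (4 units) for 45 min at 37 °C in cleavage buffer. The reaction was stopped with 0.25% SDS plus proteinase K for 30 min at 50 °C. DNA forms were separated on 1% agarose containing ethidium bromide in TBE.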

CCRF-CEM = assay: Growth inhibition of human CCRF-CEM cells after 48 hrs by sulforhodamine B protein assay; type: functional; in short: as §2
COLO 205 = assay: Growth inhibition of human COLO205 cells after 48 hrs by sulforhodamine B protein assay; type: functional; conditions: COLO 205, 48 h; in short: as §2
ACHN = assay: Growth inhibition of human ACHN cells after 48 hrs by sulforhodamine B protein assay; type: functional; in short: as §2
Calf thymus DNA [17] = assay: Binding affinity to calf thymus DNA assessed as enhancement constant by fluorescence spectroscopy; type: nucleic-acid assay; conditions: Bos taurus
In short: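 Drug at a fixed 20 µM in 1 ml BPE buffer in a 10 mm quartz cuvette, titrated with CT-DNA at 10–200 µM base pairs. Excitation was set at each compound's own wavelength (276–319 nm). Constants came from Stern–Volmer plots of F0/F against CT-DNA concentration, with the slope taken as Ksv.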

HT-29 [18] = assay: Cell cycle arrest in human HT-29 cells assessed as accumulation at S phase at 10 uM after 24 hrs using PI staining by flow cytometry; type: functional; in short: as §1
HT-29 [19] = assay: Cell cycle arrest in human HT-29 cells assessed as accumulation at G2/M phase at 25 uM after 24 hrs using PI staining by flow cytometry; type: functional, cell-based; in short: as §1
HT-29 [20] = assay: Cell cycle arrest in human HT-29 cells at 25 uM after 24 hrs using PI staining by flow cytometry

GI50 (HT-29 [4]; read-out: GI50) [µM] | GI50 (HT-29 [4]; read-out: pGI50 (converted)) [µM] | GI50 (HT-29 [5]) [µM] | ΔTm (Calf thymus DNA [6]) [°C] | ΔTm (Calf thymus DNA [7]) [°C] | ΔTm (Calf thymus DNA [8]) [°C] | ΔTm (Calf thymus DNA [9]) [°C] | ΔTm (Nucleic Acid [10]) [°C] | ΔTm (Nucleic Acid [11]) [°C] | ΔTm (Nucleic Acid [12]) [°C] | ΔTm (Nucleic Acid [13]) [°C] | Activity (Nucleic Acid [14]) | Activity [15] | Activity [16] | Activity (Calf thymus DNA [17]) | Structure (SMILES) | Activity (HT-29 [1]) | Activity (HT-29 [2]) | Activity (HT-29 [3]) [%] | other results
5.27 | 5.25 | 11.5 | 0 | 3 | 2.9 | 7.3 | 2.9 | 11.8 | 14.5 | 18.9 | Active | Active | Active |  | CN(C)CCNC(=O)c1cc2c3ccccc3[nH]c2c2ncccc12 | Active | Active | 32.6 | GI50 (OVCAR-3; read-out: GI50): 0.0254 µM; GI50 (OVCAR-3; read-out: pGI50 (converted)): 0.0251 µM; GI50 (CAKI-1; read-out: GI50): 0.515 µM; GI50 (CAKI-1; read-out: pGI50 (converted)): 0.525 µM; GI50 (IGROV-1; read-out: GI50): 1.14 µM; GI50 (IGROV-1; read-out: pGI50 (converted)): 1.1 µM; GI50 (UO-31; read-out: GI50): 2.13 µM; GI50 (UO-31; read-out: pGI50 (converted)): 2.09 µM
 |  |  |  |  |  |  |  |  |  |  |  |  | Active |  | COc1cc([C@@H]2c3cc4c(cc3[C@@H](O[C@@H]3O[C@@H]5CO[C@@H](C)O[C@H]5[C@H](O)[C@H]3O)[C@H]3COC(=O)[C@H]23)OCO4)cc(OC)c1O |  |  |  | 
10.3 | 1.02 | 10.1 | 0 | 4.4 | 4.4 | 7.3 | 2.9 | 8.9 | 11.6 | 17.5 | Active | Active | Active | 5.94 ×10² /M | CN(C)CCCNC(=O)c1cc2c3ccccc3[nH]c2c2ncccc12 | Active | Active | 31.7 | GI50 (CCRF-CEM; read-out: GI50): 4.31 µM; GI50 (CCRF-CEM; read-out: pGI50 (converted)): 4.27 µM; GI50 (COLO 205; read-out: GI50): 4.43 µM; GI50 (COLO 205; read-out: pGI50 (converted)): 4.47 µM; GI50 (ACHN; read-out: GI50): 5.24 µM; GI50 (ACHN; read-out: pGI50 (converted)): 5.25 µM
 |  | 9.23 | 3 | 7.4 | 8.8 | 13.2 | 6.1 | 9.2 | 20.4 | 27.8 | Active | Active | Active | 4.84 ×10³ /M | CN(C)CCCNC(=O)c1cc2c3cc(Cl)ccc3[nH]c2c2ncccc12 |  |  |  | Activity (HT-29 [18]): 26.1%; Activity (HT-29 [19]): Active; Activity (HT-29 [20]): Active
